One data set concerns MDA-MB-231. The experiment in a line: Cytotoxicity against human MDA-MB-231 cells assessed as reduction in cell viability after 24 hrs by MTT assay. The data set is classed as functional, cell-based. To be noted: MDA-MB-231, 24 h. An outline of the steps:
(§1)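 Cells kept at 37 °C, 5% CO2. MDA-MB-231 were grown in DMEM with 10% FBS, 2 mM L-glutamine, NEAA and pen-strep, seeded at 2500 cells/well. A4 were grown in RPMI 1640 with 10% FBS and pen-strep, seeded at 5000 cells/well. WI-38 were grown in DMEM with 10% FBS, seeded at 5000 cells/well. Plates rested 24 h before compound was added in triplicate. MTT absorbance was read at 570 nm.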
(In general: Formazan colour is commonly taken as a measure of viable cells.)

Data set [1] is described as follows: Cytotoxicity against human A4 cells assessed as reduction in cell viability after 24 hrs by MTT assay. The data set is classed as functional, cell-based. The essentials: as §1
Data set [2] is described as follows: Inhibition of FAM-pYLPQTV binding to unphosphorylated STAT3 beta (unknown origin) expressed in Escherichia coli BL21 Rosetta cells after 5 mins by fluorescence polarization assay. The arrangement: species or system Homo sapiens. The essentials:
(§2)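 Unphosphorylated STAT3βtc was expressed in E. coli with IPTG induction overnight at 21 °C, then purified by ion exchange. In PBS pH 7.4, 350 nM protein was mixed with 10 nM FAM-pYLPQTV (final). Base polarization was read, inhibitor was added, the plate was shaken 5 min and read again. % inhibition = (X−Y)/X×100, each term corrected for free probe.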

A short description of data set [3]: Inhibition of unphosphorylated STAT3 beta dimerization (unknown origin) expressed in Escherichia coli BL21 Rosetta cells after 5 mins by fluorescence polarization assay. The arrangement: species or system Homo sapiens. The essentials: as §2
In general terms: Polarisation of emitted light reports the rotation of a fluorescent probe.

For data set [4], the species on record is Homo sapiens. In words: Inhibition of unphosphorylated STAT3 beta dimerization (unknown origin) expressed in Escherichia coli BL21 Rosetta cells at 100 uM after 5 mins by fluorescence polarization assay relative to pYLKTKF. The essentials: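 Same STAT3βtc/FAM-pYLPQTV polarization displacement setup: 350 nM protein, 10 nM probe, PBS pH 7.4, 5 min after addition. Ligand tested at 100 μM. Its % inhibition (B) was expressed as B/A×100, where A is the % inhibition from 100 μM […], taken as 100%.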

The species named for data set [5] is Homo sapiens. In words: Inhibition of unphosphorylated STAT3 beta dimerization (unknown origin) expressed in Escherichia coli BL21 Rosetta cells at 100 uM after 5 mins by fluorescence polarization assay relative to STA-21.
For the next data set, the system named is WI-38. The experiment in a line: Cytotoxicity against human WI38 cells assessed as reduction in cell viability at 100 uM after 24 hrs by MTT assay. The data set is classed as cell-based. To be noted: wi-38, 24 h. An outline of the steps: as §1

The values below come from ChEMBL document CHEMBL4138288, “Crispenes F and G, cis-Clerodane Furanoditerpenoids from Tinospora crispa, Inhibit STAT3 Dimerization” (J Nat Prod, 2018).

One may read the IC50 as the point on the concentration scale where inhibition reaches its midpoint. By inhibition is commonly meant the drop in the measured response relative to a control, in per cent.

With `C[C@H]1C[C@H]2OC(=O)[C@@]34O[C@@H]3CC[C@@H]([C@]1(C)CCC1=CCOC1=O)[C@@]24C`, the half-inhibitory concentration (IC50) in the data set on MDA-MB-231 was found to be 5.4 µM.
Regarding `C[C@@]1(CC(O)c2ccoc2)C(C(=O)O)=CC[C@]2(C)[C@H]1[C@H]1C=C[C@@]2(O)C(=O)O1` (stereo not given in full), the IC50 in data set [1] was greater than 10 µM; in data set [2] it was 17 µM; in data set [3], 17 µM; in the data set on MDA-MB-231 it was 7.8 µM. In addition, the inhibition in the data set listed under Homo sapiens [4] stood at 72%; in the data set listed under Homo sapiens [5], 130%. For the same compound, the Activity entry with WI-38 is recorded as “Non-Toxic”.
Turning to `COC(=O)C1=C[C@H](O)C[C@H]2[C@@]1(C)C=C[C@](O)(C(=O)O)[C@@]2(C)CC(OC(C)=O)c1ccoc1` (stereo not given in full), the IC50 in data set [1] is greater than 10 µM; in data set [2], 42 µM; in data set [3] it was 42 µM; in the data set with MDA-MB-231, 10 µM. The inhibition in the data set filed under Homo sapiens [4] came to 60%; in the data set listed under Homo sapiens [5], 119%. The Activity result in the data set on WI-38 was “Non-Toxic”.
